Measured values pooled from the literature.
Lines come from different studies, so protocols differ.
Read-out: metabolic stability
Species: rat

Compound	system	conditions	half-life
O=c1[nH]c2ccccc2n1C1CCN(CCCC(c2ccc(F)cc2)c2ccc(F)cc2)CC1	liver microsomes	100 ng/mL	80 min
Cc1[nH]c(C)c(S(=O)(=O)Nc2ccc(S(F)(F)(F)(F)F)c(Cl)c2)c1C(=O)N1CCC(F)(F)C1	liver microsomes	–	34 min
Cc1ncc2n1-c1ccc(Cl)cc1C(c1ccccc1F)=NC2	hepatocytes	–	20.4 min
Cc1[nH]c(C)c(S(=O)(=O)Nc2ccc(S(=O)(=O)F)c(Cl)c2)c1C(=O)N1CCC(F)(F)C1	liver microsomes	–	11 min
CC(C)CC(=O)OC[C@H]1O[C@@](C#N)(c2ccc3c(N)ncnn23)[C@H](O)[C@@H]1O	plasma	5 µM	0.422 min
CC(=O)c1c(C)c2cnc(Nc3ccc(C4CCN(CCS(C)(=O)=O)CC4)cn3)nc2n(C2CCCC2)c1=O	liver microsomes	–	65.4 min
C[C@]12CC[C@H]3[C@@H](CCC4=CC(=O)CC[C@@]43C)[C@@H]1CC[C@@H]2O	liver microsomes	–	1.55 min
C[C@]12CC[C@H]3[C@@H](CCC4=CC(=O)CC[C@@]43C)[C@@H]1CC[C@@H]2O	liver microsomes	1 µM, pH 7.4	5.45 min
